The source of these data is ChEMBL document CHEMBL4406806, “Design, Synthesis, and Characterization of Ogerin-Based Positive Allosteric Modulators for G Protein-Coupled Receptor 68 (GPR68)” (J Med Chem, 2019).

Calls of active or inactive are those of the source. The rule behind the calls is not given here.

One may read the EC50 as the concentration at which the effect is half-maximal. As a reminder, the Kd is the free concentration of one partner at which half of the binding sites on the other are occupied at equilibrium, for simple one-to-one binding. Broadly, the Emax is the size of the effect at its maximum, as opposed to the concentration needed.

Data set [1] has as its target G-protein coupled receptor 68 (Homo sapiens) (UniProt Q15743). In words: Positive allosteric modulation of human GPR68 expressed in HEK293T cells co-expressing Gs assessed as stimulation of proton-mediated cAMP production by measuring allosteric affinity cooperativity in HBSS buffer containing pH 6.8 to 8.2 HEPES/pH 8.3 to 8.6 TAPS measured after 20 to 30 mins in presence of PDE inhibitor Ro 20-1724 by luciferase-glo reporter gene assay. Type of data set: functional, cell-based. The method, boiled down:
(§1)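 Transient co-transfection of HEK293T with receptor and GloSensor plasmids using PEI, overnight, then replated in DMEM + 1% dFBS for 6–24 h. Luciferin 3.5 mM loaded for 1 h at 37 °C in HBSS/20 mM TAPS, pH 8.40. Proton series: Ca/Mg-free HBSS with MES (pH 5.60–6.70), HEPES (6.80–8.20) or TAPS (8.30–8.60), plus 10 μM Ro 20-1724. BSA 1 mg/mL added where solubility required. Luminescence read at 20–30 min. At least six 16-point proton curves across modulator concentrations, quadruplicate, ≥3 independent assays.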
(cAMP levels reflect the balance of adenylyl cyclase and phosphodiesterase activity.)

Data set [2] shares this target. As to the kind of experiment: Positive allosteric modulation of human GPR68 expressed in HEK293T cells co-expressing Gs assessed as stimulation of proton-mediated cAMP production by measuring efficacy cooperativity in HBSS buffer containing pH 6.8 to 8.2 HEPES/pH 8.3 to 8.6 TAPS measured after 20 to 30 mins in presence of PDE inhibitor Ro 20-1724 by luciferase-glo reporter gene assay. In kind it is functional, cell-based. The method, boiled down: as §1

The target is the same in data set [3]. As to the kind of experiment: Positive allosteric modulation of human GPR68 expressed in HEK293T cells co-expressing Gs assessed as stimulation of proton-mediated cAMP production by measuring allosteric index in HBSS buffer containing pH 6.8 to 8.2 HEPES/pH 8.3 to 8.6 TAPS measured after 20 to 30 mins in presence of PDE inhibitor Ro 20-1724 by luciferase-glo reporter gene assay. Type of data set: functional, cell-based. The method, boiled down:
as §1

Data set [4] has the same target. In words: Positive allosteric modulation of human GPR68 expressed in HEK293T cells co-expressing Gs assessed as stimulation of proton-mediated cAMP production in HBSS buffer containing pH 6.8 to 8.2 HEPES/pH 8.3 to 8.6 TAPS measured after 20 to 30 mins in presence of PDE inhibitor Ro 20-1724 by luciferase-glo reporter gene assay. In kind it is functional, cell-based. Put shortly: as §1

For data set [5], the target named is G-protein coupled receptor 65 (Homo sapiens) (UniProt Q8IYL9). In words: Positive allosteric modulation of human GPR65 expressed in HEK293T cells co-expressing Gs assessed as stimulation of proton-mediated cAMP production at higher concentration in HBSS buffer containing pH 6.8 to 8.2 HEPES/pH 8.3 to 8.6 TAPS measured after 20 to 30 mins in presence of PDE inhibitor Ro 20-1724 by luciferase-glo reporter gene assay. In kind it is functional, cell-based. Put shortly: as §1

In data set [6] the target is 5-hydroxytryptamine receptor 2B (Homo sapiens, UniProt P41595). As to the kind of experiment: Displacement of [3H]LSD from recombinant human 5HT2B stably expressed in HEK cell membranes incubated for 90 mins under dark condition by microbeta scintillation counting analysis. A general note: Displacement assays read how much labelled ligand stays bound in the presence of the test substance.

In data set [7] the target is Melatonin receptor type 1A (Homo sapiens, UniProt P48039). In words: Agonist activity at human MT1 receptor expressed in HTLA cells assessed as stimulation of beta-arrestin recruitment at 1 uM incubated for 16 to 20 hrs by bright-glo luminescence assay. In kind it is cell-based.
Data set [8] has as its target T1, Melatonin receptor type 1B (Homo sapiens) (UniProt P49286).
T1 sequence (whole entry): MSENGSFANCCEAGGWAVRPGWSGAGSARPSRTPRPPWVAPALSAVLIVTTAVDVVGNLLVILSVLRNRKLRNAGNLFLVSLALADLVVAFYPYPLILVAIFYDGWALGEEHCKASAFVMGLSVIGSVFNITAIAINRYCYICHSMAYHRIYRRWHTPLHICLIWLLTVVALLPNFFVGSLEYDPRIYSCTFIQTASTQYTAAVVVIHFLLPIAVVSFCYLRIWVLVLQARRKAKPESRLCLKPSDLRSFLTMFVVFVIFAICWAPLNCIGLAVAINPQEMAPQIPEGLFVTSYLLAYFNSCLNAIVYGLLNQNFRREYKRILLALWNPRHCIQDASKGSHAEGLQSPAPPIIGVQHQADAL
In words: Agonist activity at human MT2 receptor expressed in HTLA cells assessed as stimulation of beta-arrestin recruitment at 1 uM incubated for 16 to 20 hrs by bright-glo luminescence assay. Type of data set: cell-based. (In general: Activated receptors often draw arrestin, which recruitment assays turn into a signal.)

Data set [9] concerns the target T2, Melatonin receptor type 1B (Homo sapiens, UniProt P49286).
T2 sequence (P49286 whole entry): T1 sequence (whole entry)
As to the kind of experiment: Agonist activity at human MT2 receptor expressed in HTLA cells assessed as stimulation of beta-arrestin recruitment incubated for 16 to 20 hrs by bright-glo luminescence assay. Type of data set: cell-based. Put shortly: (§2)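 Tango arrestin assay in HTLA cells transfected with receptor DNA overnight in DMEM + 10% FBS, then replated on poly-L-Lys in DMEM + 1% dFBS. Drugs added 6 h later and incubated overnight (16–20 h). Medium removed, Bright-Glo added, luminescence counted.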

Data set [10] deals with T1, Melatonin receptor type 1B (Homo sapiens). As to the kind of experiment: Agonist activity at human MT2 receptor expressed in HTLA cells assessed as stimulation of beta-arrestin recruitment incubated for 16 to 20 hrs by bright-glo luminescence assay relative to control. In kind it is cell-based. Put shortly: as §2
Data set [11] addresses G-protein coupled receptor 68 (Mus musculus) (UniProt Q8BFQ3). As to the kind of experiment: Positive allosteric modulation of mouse GPR68 expressed in HEK293T cells co-expressing Gs assessed as stimulation of proton-mediated cAMP production by measuring allosteric affinity cooperativity in HBSS buffer containing pH 6.8 to 8.2 HEPES/pH 8.3 to 8.6 TAPS measured after 20 to 30 mins in presence of PDE inhibitor Ro 20-1724 by luciferase-glo reporter gene assay. Type of data set: functional, cell-based. Put shortly:
(§3)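 α, β and KB obtained by fitting proton responses with and without modulator to the standard allosteric operational model. Overall index is log(αβ/KB). Values are mean ± SEM from ≥3 independent assays, each run in triplicate or quadruplicate.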

The target is the same in data set [12]. As to the kind of experiment: Positive allosteric modulation of mouse GPR68 expressed in HEK293T cells co-expressing Gs assessed as stimulation of proton-mediated cAMP production by measuring efficacy cooperativity in HBSS buffer containing pH 6.8 to 8.2 HEPES/pH 8.3 to 8.6 TAPS measured after 20 to 30 mins in presence of PDE inhibitor Ro 20-1724 by luciferase-glo reporter gene assay. In kind it is functional, cell-based. The method, boiled down:
as §3

For data set [13] the target is unchanged. As to the kind of experiment: Positive allosteric modulation of mouse GPR68 expressed in HEK293T cells co-expressing Gs assessed as stimulation of proton-mediated cAMP production by measuring allosteric index in HBSS buffer containing pH 6.8 to 8.2 HEPES/pH 8.3 to 8.6 TAPS measured after 20 to 30 mins in presence of PDE inhibitor Ro 20-1724 by luciferase-glo reporter gene assay. In kind it is functional, cell-based. The method, boiled down:
as §3

A short description of data set [14]: Drug uptake in Swiss albino mouse plasma at 25 mg/kg, ip administered as single dose measured after 0.5 hrs. In kind it is ADME, organism-based.
Data set [15] in a line: Drug uptake in Swiss albino mouse plasma at 25 mg/kg, ip administered as single dose measured up to 2 hrs. Type of data set: ADME, organism-based. The note with it: in vivo.

G-protein coupled receptor 68 (Homo sapiens), sequence (Q15743 whole entry): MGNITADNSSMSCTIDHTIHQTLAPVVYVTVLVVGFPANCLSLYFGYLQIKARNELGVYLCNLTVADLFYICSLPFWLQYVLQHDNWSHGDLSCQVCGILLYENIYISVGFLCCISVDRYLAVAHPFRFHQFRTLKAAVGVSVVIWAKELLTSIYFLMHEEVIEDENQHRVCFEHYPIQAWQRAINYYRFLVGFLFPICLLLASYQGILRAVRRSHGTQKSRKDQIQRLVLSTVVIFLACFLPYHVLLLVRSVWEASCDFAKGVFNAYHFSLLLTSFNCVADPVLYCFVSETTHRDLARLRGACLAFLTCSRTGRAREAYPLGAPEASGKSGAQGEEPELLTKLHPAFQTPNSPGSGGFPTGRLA
G-protein coupled receptor 68 (Mus musculus), sequence (Q8BFQ3 whole entry): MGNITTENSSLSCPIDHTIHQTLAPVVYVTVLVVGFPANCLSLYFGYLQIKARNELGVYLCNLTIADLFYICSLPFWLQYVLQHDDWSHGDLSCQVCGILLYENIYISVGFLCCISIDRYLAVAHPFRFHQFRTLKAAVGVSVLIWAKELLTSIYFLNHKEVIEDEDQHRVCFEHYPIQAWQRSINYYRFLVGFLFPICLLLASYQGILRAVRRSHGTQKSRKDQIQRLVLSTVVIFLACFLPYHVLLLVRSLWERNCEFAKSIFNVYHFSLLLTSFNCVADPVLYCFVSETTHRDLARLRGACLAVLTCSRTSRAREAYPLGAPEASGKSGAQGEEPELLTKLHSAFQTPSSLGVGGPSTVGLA
5-hydroxytryptamine receptor 2B, sequence (P41595 whole entry): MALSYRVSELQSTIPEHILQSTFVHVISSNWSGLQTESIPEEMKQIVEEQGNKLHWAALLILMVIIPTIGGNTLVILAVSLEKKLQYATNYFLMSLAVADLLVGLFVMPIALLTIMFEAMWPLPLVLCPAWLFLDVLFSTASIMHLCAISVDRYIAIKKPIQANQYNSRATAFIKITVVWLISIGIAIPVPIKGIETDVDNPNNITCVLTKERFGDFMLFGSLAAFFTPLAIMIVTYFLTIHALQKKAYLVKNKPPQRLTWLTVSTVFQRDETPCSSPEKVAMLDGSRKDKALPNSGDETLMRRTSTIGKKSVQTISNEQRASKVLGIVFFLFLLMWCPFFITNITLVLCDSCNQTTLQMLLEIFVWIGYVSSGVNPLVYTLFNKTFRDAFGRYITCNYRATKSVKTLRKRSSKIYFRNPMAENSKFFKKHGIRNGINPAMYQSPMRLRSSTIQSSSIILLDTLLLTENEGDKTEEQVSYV
G-protein coupled receptor 65 (Homo sapiens), sequence (Q8IYL9 whole entry): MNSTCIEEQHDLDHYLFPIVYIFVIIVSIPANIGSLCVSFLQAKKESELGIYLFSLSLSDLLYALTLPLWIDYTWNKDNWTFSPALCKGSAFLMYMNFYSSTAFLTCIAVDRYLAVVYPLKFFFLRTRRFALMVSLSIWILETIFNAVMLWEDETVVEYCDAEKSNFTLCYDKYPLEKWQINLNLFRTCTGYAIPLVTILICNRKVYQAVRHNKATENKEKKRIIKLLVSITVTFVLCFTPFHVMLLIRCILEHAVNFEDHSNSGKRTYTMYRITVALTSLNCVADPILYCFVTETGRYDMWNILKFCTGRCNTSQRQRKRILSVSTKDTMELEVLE
Melatonin receptor type 1A, sequence (P48039 whole entry): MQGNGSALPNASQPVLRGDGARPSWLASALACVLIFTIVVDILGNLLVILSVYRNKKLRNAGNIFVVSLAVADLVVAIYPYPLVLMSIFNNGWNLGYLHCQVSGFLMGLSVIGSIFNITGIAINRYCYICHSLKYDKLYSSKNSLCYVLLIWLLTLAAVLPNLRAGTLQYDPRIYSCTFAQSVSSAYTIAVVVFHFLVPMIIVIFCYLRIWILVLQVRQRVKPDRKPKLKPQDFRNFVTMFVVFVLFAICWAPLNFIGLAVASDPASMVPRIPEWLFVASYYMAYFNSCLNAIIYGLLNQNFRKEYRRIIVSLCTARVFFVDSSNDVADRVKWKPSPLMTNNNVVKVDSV

`Nc1nc(NCc2ccc(Oc3ccccc3)cc2)nc(-c2c(F)cccc2CO)n1`: the log(activity) in data set [1] came out at 0.9; in data set [2], 0.06; in [11], 1.26; in [12] it was 0.09. Also, the results for the Activity index in data set [3] and in [13] were 6.83 and 6.46, respectively. Moreover, in data set [4], the Activity result is “Dose-dependent effect”. In addition, the result in data set [5] was inactive. Also, the results for the Ki in data set [6] (read-out: Ki) and in data set [6] (read-out: pKi (converted)) were 219 nM and 100 to 316 nM, respectively. Further, the outcome in data set [7] and in data set [8] was Active. Moreover, in data set [9], the EC50 turned out to be 540 nM. In addition, the dissociation constant Kd in data set [9] came to 1100 nM. In addition, the Emax in data set [10] turned out to be 24%. This compound registered a concentration at 0.5 h in [14] above 10 µM. In addition, the Drug uptake entry in [15] is “Active”.
